Experimental findings from ChEMBL document CHEMBL1123238, “Binding requirements of phenolic phenylethylamines in the benzonorbornene skeleton at the active site of phenylethanolamine N-methyltransferase” (J Med Chem, 1986) are described below.

The target in data set [1] is T1, Phenylethanolamine N-methyltransferase (Bos taurus, UniProt P10938).
T1 sequence (P10938 whole entry): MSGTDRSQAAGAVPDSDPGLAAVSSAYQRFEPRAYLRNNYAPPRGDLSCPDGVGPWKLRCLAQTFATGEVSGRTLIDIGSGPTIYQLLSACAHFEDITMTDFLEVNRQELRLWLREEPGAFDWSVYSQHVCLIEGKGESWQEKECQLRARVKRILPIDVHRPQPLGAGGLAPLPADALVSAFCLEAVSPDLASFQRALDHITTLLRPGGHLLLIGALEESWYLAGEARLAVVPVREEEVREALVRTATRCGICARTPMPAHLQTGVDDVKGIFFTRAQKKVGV
The experiment in a line: Compound was tested in vitro inhibition of phenylethanolamine N-methyl-transferase (PNMT) activity using radiochemical assay.

Data set [2] is described as follows: Vmax of compound was measured. The format is ADME.
Substrate in data set [3]: N[C@@H]1CC2C[C@@H]1c1ccccc12
Briefly: (§1) Compound was tested in vitro for PNMT activity using radiochemical assay. Put shortly:
(§2)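 Bovine adrenal PNMT, partially purified through the isoelectric precipitation step. Compounds were tested as hydrobromide salts. Radiochemical assay used phosphate buffer at pH 8.0, unlabeled AdoMet (10 μM stock) plus [methyl-³H]AdoMet, and 30 min incubation at 37 °C. Reactions were quenched with borate at pH 10 and extracted into toluene/isoamyl alcohol (7:3), then scintillation-counted.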

Substrate in data set [4]: N[C@@H]1CC2CC1c1cc(O)c(O)cc12
Described as §1. Put shortly: as §2

Substrate in data set [5]: N[C@@H]1CC2CCC1c1ccccc12
The description is as §1. Put shortly: as §2

In turn, `N[C@@H]1CC2CC1c1c(O)cccc12` (stereo not given in full) showed a Ki in data set [1] of 3000 µM.

Turning to `N[C@@H]1CC2C[C@@H]1c1ccccc12`, the Vmax in data set [2] was found to be 0.08 nM/mg/min. The molecule also registered a Ki in data set [1] of 479 µM.

In turn, `N[C@@H]1C2CCC1c1c(O)cccc12` (stereo not given in full) returned a Ki in data set [1] of 4000 µM.

Turning to `N[C@@H]1CC2CCC1c1ccccc12` (stereo not given in full), in data set [2], the maximal velocity (Vmax) was 0.61 nM/mg/min. Moreover, in data set [1], affinity was put at a Ki of 258 µM.

With `N[C@@H]1CC2CC1c1cc(O)ccc12` (stereo not given in full), the affinity in data set [1], expressed as Ki, was 1110 µM.

In data set [1], `N[C@@H]1C2CCC1c1cc(O)ccc12` (stereo not given in full) came in with a Ki of 108 µM.

As to `N[C@@H]1CC2CC1c1ccc(O)cc12` (stereo not given in full), the Ki in data set [1] amounted to 304 µM.

Take `N[C@@H]1CC2CC1c1cc(O)c(O)cc12` (stereo not given in full): the Vmax in data set [2] was determined as 0.44 nM/mg/min. The same molecule came in with a Ki in data set [1] of 487 µM.

Molecule `N[C@@H]1CC2CC1c1cccc(O)c12` (stereo not given in full) had a Ki in data set [1] of 10000 µM.

B1: Phenylethanolamine N-methyltransferase (Bos taurus), P10938 (protein)
chain: MSGTDRSQAAGAVPDSDPGLAAVSSAYQRFEPRAYLRNNYAPPRGDLSCPDGVGPWKLRCLAQTFATGEVSGRTLIDIGSGPTIYQLLSACAHFEDITMTDFLEVNRQELRLWLREEPGAFDWSVYSQHVCLIEGKGESWQEKECQLRARVKRILPIDVHRPQPLGAGGLAPLPADALVSAFCLEAVSPDLASFQRALDHITTLLRPGGHLLLIGALEESWYLAGEARLAVVPVREEEVREALVRTATRCGICARTPMPAHLQTGVDDVKGIFFTRAQKKVGV
Turning to B1, the figures for the Km in data set [3], in data set [4] and in data set [5] were 192 µM, 686 µM and 81 µM, respectively.
